In ChEMBL document CHEMBL4680165, “β-Lactams with antiproliferative and antiapoptotic activity in breast and chemoresistant colon cancer cells” (Eur J Med Chem, 2020) one finds Activity and half-life data, which are given here for 1 compound.

Active and inactive are the calls of the source.

The test system of data set [1] is MCF7. The data set is described as follows: Cell cycle arrest in human MCF7 cells assessed as accumulation at G2/M phase at 1 uM measured after 48 hrs by PI staining based flow cytometry analysis (reference value: 24 %). The format is functional. In a few lines:
(§1)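 Cells (1 × 10^5/well) were treated at 1 µM for 24, 48 and 72 h; vehicle was 0.1% v/v ethanol. Cells were trypsinised, fixed in ice-cold 70% ethanol overnight at −20 °C, then stained with PI (50 µg/mL) plus DNase-free RNase A (50 µg/mL) at 37 °C for 30 min. DNA content of 10,000 cells per group was read by flow cytometry at 488 nm.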

In data set [2] the target is UDP-glucuronosyltransferases (UGTs) (Homo sapiens, UniProt O60656+O75310+O75795+P06133+P0DTE4+P0DTE5+P16662+P19224+P22309+P22310+P35503+P35504+P36537+P54855+Q6UWM9+Q9BY64+Q9HAW7+Q9HAW8+Q9HAW9). The data set is described as follows: Metabolic stability in human liver microsomes assessed as UGT-mediated N-glucuronidation by measuring half life at 3 uM measured up to 45 mins by LC-MS/MS analysis. The format is ADME. The conditions noted are these: liver microsomes. The method, boiled down:
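Pooled human liver microsomes (0.5 mg/mL protein final) with alamethicin (25 µg/mg) in 0.1 M phosphate pH 7.4, compound 3 µM final (0.25% DMSO), preincubated 37 °C. Reaction started with UDPGA (1 mM final). Sampled at 0, 5, 15, 30, 45 min into methanol, analysed by LC-MS/MS. Minus-UDPGA control run 45 min. Single incubations; t½ and CLint taken from the elimination rate constant.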

The next data set addresses Tubulin (Homo sapiens) (UniProt P68371+Q9H4B7+P0DPH7+P68366+Q13509+Q71U36+P04350+Q3ZCM7+P07437+P68363+Q9BQE3+Q6PEY2+Q13885+Q9BVA1+Q9BUF5). The data set is described as follows: Induction of microtubule depolymerization in human MCF7 cells assessed as induction of spindle formation at 10 to 50 nM for 5 hrs by immunofluorescence staining based confocal microscopic analysis. The data set is classed as cell-based. Conditions: dose 10-50 nM. In a few lines:
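MCF-7 cells were seeded at 1 × 10^5 cells/mL on chamber slides and treated at 0.01, 0.05 and 0.1 µM. Controls were vehicle (1% v/v ethanol), CA-4 (0.01 µM) and paclitaxel (1 µM). Cells were fixed and stained with anti-α-tubulin-FITC (DM1A) and Alexa Fluor 488, then counterstained with DAPI. Imaging was by confocal microscopy over three separate experiments.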

Another data set relates to HT-29. In words: Cell cycle arrest in human HT-29 cells assessed as accumulation at G2/M phase at 1 uM measured after 48 hrs by PI staining based flow cytometry analysis (reference value: 11 %). The data set is classed as functional. The method, boiled down: as §1
Background: In flow cytometry, cells or beads pass a laser one at a time.

Data set [3] relates to MCF7. In words: Induction of apoptosis in human MCF7 cells assessed as early apoptotic cells after 48 hrs by Annexin V-FITC and propidium iodide staining based flow cytometry. The conditions noted are these: dose 10-1000 nM. The format is functional, cell-based. The method, boiled down: (§2)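 MCF-7 cells were seeded at 1 × 10^5 cells/mL and treated for 48 h at 0.01, 0.1 and 1 µM; vehicle was 0.1% v/v ethanol. Annexin V staining was done on ice in the dark for 30 min in HEPES/NaCl/CaCl2 binding buffer, followed by PI. Flow cytometry scored early apoptotic (Annexin V+/PI−) and late apoptotic (Annexin V+/PI+) cells; total apoptotic is Annexin V-positive cells.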

Data set [4] concerns MCF7. The data set is described as follows: Induction of apoptosis in human MCF7 cells assessed as total apoptotic cells at 0.1 uM after 48 hrs by Annexin V-FITC and propidium iodide staining based flow cytometry (reference value: 10 %). The format is functional. The method, boiled down: as §2

In general, half-life refers to the time needed for the level to fall by half in the phase considered. Consider `COc1ccc([C@H]2[C@H](O)C(=O)N2c2cc(OC)c(OC)c(OC)c2)cc1F`, for which the Activity is 75% in the data set with MCF7 [1], 57% in the data set with HT-29, “Dose-dependent effect” with MCF7 [3] and 20% with MCF7 [4]. Moreover, in data set [2], the half-life at 3 µM was found to be 1.63 h. Further, the result at Tubulin (Homo sapiens) was Active.
